From PubChem
GSTO1 counter: blocks human GSTO1 in RBBP9 counter-screen; P78417; recombinant GSTO1, activity-based probe fluorescence polarization; inhibition, % at 5.96 µM; 300,000 compounds, 1.1% hits;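 active = inhibition above the campaign mean inhibition plus 3 SD, cut at about 35% in these data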;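 also: 0% = GSTO1-1 with DMSO and 100% = wells lacking GSTO1-1 enzyme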
TCR CD3 inh: human TCR-CD3 binding inhibition; inhibition, % at 9.4 µM; 360,000 compounds, 0.37% hits; AID 651800; TAMRA-labeled TCR probe fluorescence, biochemical; in the data active = inhibition above about 19%;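 also: recombinant mutant TCR 2C K166C tagged with TAMRA read by polarization; 0% = receptor in buffer alone and 100% = receptor with positive control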
Apaf-1 inh: inhibitors of human Apaf-1 apoptosome; 330,000 compounds, 0.71% hits; inhibition, % at 20 µM; O14727; reconstituted apoptosome caspase-3 activity, DEVD-Rh110 fluorescence; active = inhibition of at least 40% at 20 µM;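 also: plate controls were DMSO wells for no effect and DEVD-CHO caspase inhibitor wells for full effect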
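Material: cell-free apoptosome with Apaf-1, procaspase-3 and caspase-9; Buffer or medium: Hepes pH 7.5 with detergent and BSA; Reagent: cytochrome c trigger plus (Z-DEVD)2-Rh110 caspase-3 substrate; Times: compound with Apaf-1, dATP, procaspase-3 30 min, then 50 min reaction, room temperature; Technique: Rh110 fluorescence intensity.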
TDP2 inh: TDP2 (human) inhibition, absorbance primary screen. 370,000 compounds, 0.34% hits. AID 720702. inhibition, % at 12.8 µM. recombinant TDP2, T5PNP hydrolysis, p-nitrophenol absorbance 415 nm. O95551;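 active = inhibition above the mean of all tested compounds plus 3 SD, set per campaign, cut at about 25% in these data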;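 also: 0% = DMSO with enzyme and 100% = buffer with substrate but no TDP2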
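System: recombinant human TDP2 / Amount: 120 nM TDP2 per well / Also added: 5 mM T5PNP chromogenic substrate / Doses: 12.8 µM single point, 1% DMSO / Incubation: 2 h at 37 °C / Detection: p-Nitrophenol epi absorbance / Evaluation: % inhibition relative to enzyme-containing and enzyme-free wells / Repeats: singlicate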
SIAE inh: blocks human sialic acid acetylesterase; Q9HAT2; SIAE FP-Rh probe binding, fluorescence polarization; inhibition, % at 9.66 µM; 370,000 compounds, 0.69% hits; AID 1053197;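 active = inhibition above a cutoff: mean of compounds within the control limits plus 3 SD of those, cut at about 17% in these data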;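 also: 0% = plate median of compound wells and 100% = probe without SIAE protein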
Target sequence (Q9HAT2 whole entry, looked up): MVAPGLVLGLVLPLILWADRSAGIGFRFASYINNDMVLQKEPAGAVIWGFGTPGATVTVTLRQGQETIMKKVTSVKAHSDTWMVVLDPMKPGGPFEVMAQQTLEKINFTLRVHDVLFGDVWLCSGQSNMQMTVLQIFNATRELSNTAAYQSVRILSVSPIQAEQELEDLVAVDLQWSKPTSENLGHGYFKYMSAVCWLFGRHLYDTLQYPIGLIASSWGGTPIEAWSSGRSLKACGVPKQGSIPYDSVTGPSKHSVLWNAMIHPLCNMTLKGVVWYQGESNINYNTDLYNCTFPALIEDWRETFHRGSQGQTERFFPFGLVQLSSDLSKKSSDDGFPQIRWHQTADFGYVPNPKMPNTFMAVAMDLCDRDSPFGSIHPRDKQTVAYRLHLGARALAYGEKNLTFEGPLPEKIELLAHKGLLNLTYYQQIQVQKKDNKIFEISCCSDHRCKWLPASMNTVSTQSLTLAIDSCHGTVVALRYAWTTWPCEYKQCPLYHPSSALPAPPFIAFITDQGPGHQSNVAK
PAD4 FP inh: blocks human protein arginine deiminase 4 | 330,000 compounds, 0.41% hits | Q9UM07 | recombinant PAD4, RCA probe fluorescence polarization | inhibition, % at 6.36 µM;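 active = percent inhibition above a cutoff equal to the mean of all tested compounds plus 3 SD, cut at about 15% in these data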;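 also: 0% = PAD4 with RCA probe and DMSO and 100% = probe without PAD4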
PAD4 FP conf: PAD4 (human) inhibition, confirmed | 1,200 compounds, 28% hits | AID 488796 | recombinant PAD4, RCA probe fluorescence polarization | shares compounds with PAD4 FP inh | inhibition, % at 6.36 µM;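 active = mean inhibition across replicates above the hit cutoff set by the earlier primary screen, cut at about 15% in these data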;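 also: inhibitors block active-site labeling by the probe so polarization falls; 0% = PAD4 with probe and DMSO and 100% = probe without PAD4 enzyme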
The depositor's hits bear a star; nt = no result shown. Most compounds without a hit are left out; they make up all but 2.4% or so of the library.

SMILES	GSTO1 counter	TCR CD3 inh	Apaf-1 inh	TDP2 inh	SIAE inh	PAD4 FP inh	PAD4 FP conf
O=C(NNS(=O)(=O)c1ccc([N+](=O)[O-])cc1)c1ccccc1	nt	5	nt	14	5	nt	nt
Cc1ccc(NC(=O)C(C)N2CCOCC2)c(C(=O)c2ccccc2)c1 (stereo not drawn)	2	6	9	12	1	40*	2
O=C(NCCCN1CCOCC1)c1cc2c([nH]c3ccccc32)c(-c2cccc(Br)c2)n1	-17	8	34	7	-16	46*	31*
CC1=C(C#N)C(=O)OC(C)(C)C1	7	8	-4	-2	4	47*	15*
Cc1cc(C(=O)NCC(C)C)c2ccccc2n1	-5	2	-1	-9	2	-1	nt
CC(=O)COc1ccc2c(C)c(-c3ccccc3)c(=O)oc2c1	-4	0	-13	-14	-6	23*	-4
CCC(C)(C)NC(=O)C(c1ccc(F)cc1)N(Cc1ccco1)C(=O)c1snc(C(N)=O)c1N (stereo not drawn)	7	-6	1	-13	4	16*	3
Cc1ccc(NC(=O)CSc2nncc3ccccc23)cc1	7	-2	-2	-4	2	16*	10
CCOc1ccc(NC(=O)CN(C)C(=O)CC2CC3CCC2C3)cc1OCC (stereo not drawn)	4	0	32	3	7	45*	4
CN(C(=O)c1ccncc1)C1CCCN(Cc2ccccc2F)C1 (stereo not drawn)	-2	3	-12	-29	2	-3	nt
CC(C)[C@H](N)c1nnc(SCC(=O)c2ccc(Cl)cc2)o1	24	4	-17	-6	1	15*	3
Cc1nc(-c2ccc(NC(=O)c3ccc(Br)o3)cc2)cs1	-5	3	4	0	-4	-4	nt
CS(=O)(=O)c1ccc(C(=O)Nc2ccc(-c3nc4ccccc4[nH]3)cc2)cc1	-2	8	-5	-7	-14	-14	nt
CC(=O)Nc1ccc(Nc2nc(Cl)nc(Nc3ccc(NC(C)=O)cc3)n2)cc1	5	0	-7	-4	8	19*	1
COc1cc(C=C2C(=O)C=CC2=O)ccc1O	nt	16	nt	9	9	nt	nt
COc1cc(C(=O)NC2CCN(C)CC2)ccc1Nc1ncc2c(n1)N(C1CCCCC1)CCC(=O)N2C	nt	-10	nt	-17	-4	nt	nt
Cc1ccc(OCC(=O)Nc2sc3c(c2C#N)CC(C)(C)NC3(C)C)cc1	5	-2	-22	-7	1	-1	nt
CC12CCCCC1C(C(N)=O)C(=O)O2 (stereo not drawn)	nt	-1	nt	-13	-5	nt	nt
O=C(COc1ccc(Cl)cc1)Nc1ccc(NC(=O)c2ccco2)cc1	3	-1	-4	-3	14	27*	-2
NC(=O)N/N=C/c1ccc(-c2ccc([N+](=O)[O-])cc2)o1	-8	-7	-17	-12	11	2	nt
COc1ccccc1NC(=O)COC(=O)C1CC1	2	3	-18	2	-3	1	nt
O=C(N/N=C\c1ccc(-c2ccccc2[N+](=O)[O-])o1)C1COc2cc3ccccc3cc2O1 (stereo not drawn)	13	11	81*	5	-45	17*	-5
C[C@@H](c1ccccc1)N1C[C@@H](COCc2ccccc2)Oc2cc(N3CC[C@H](N(C)C)C3)ccc2S1(=O)=O	nt	2	nt	-2	5	nt	nt
COc1ccc(C=C2C(=O)OC(C)(C)OC2=O)cc1OC	4	-9	5	7	1	-7	nt
CS(=O)(=O)c1ccc(C(=O)Nc2cccc(-c3nc4ccccc4[nH]3)c2)cc1	-14	3	6	-8	-25	28*	13
SMILES	GSTO1 counter	TCR CD3 inh	Apaf-1 inh	TDP2 inh	SIAE inh	PAD4 FP inh	PAD4 FP conf
COC(=O)N/N=C1/C/C(=N\NC(=O)OC)c2ccccc21	17	1	18	50*	5	21*	2
O=C(NC(=S)Nc1ccc(F)c([N+](=O)[O-])c1)c1ccccc1F	11	1	7	-4	3	17*	3
Cc1nc2cc(C(=O)O)ccc2n1-c1ccccc1	-1	1	0	6	-3	-1	nt
O=C(NCCCO)c1nnc(Cc2c(F)cccc2Cl)o1	2	8	-14	8	1	50*	6
O=C(c1ccccc1)c1nn(-c2cccc(Cl)c2)ccc1=O	-6	-3	-7	-10	10	-2	nt
C=CCn1c(=O)c2ccccc2n2c(SCC(=O)N(C)C)nnc12	nt	3	-1	-10	3	nt	nt
O=C(O)c1ccccc1NS(=O)(=O)c1cccc(-n2sc3ccccc3c2=O)c1	-95	0	27	8	-21	43*	33*
CCCCC1=CC2=C(c3ccco3)C(=O)C(C)(OC(=O)c3ccc(OC)cc3)C(=O)C2=CN1CCc1ccccn1 (stereo not drawn)	6	5	7	-4	2	28*	7
CCOC(=O)c1ccc(S(=O)(=O)NNc2ccc(C(F)(F)F)cn2)cc1	nt	-6	22	-1	0	0	nt
CCOC(=O)c1sc2ccc(S(=O)(=O)N3CCOCC3)cc2c1N	23	1	-12	1	1	8	nt
CCOC(=O)/C(N=Nc1sc(C(=O)OCC)c(C)c1C(=O)OCC)=C(\C)O	4	nt	2	nt	nt	-1	nt
CCCC(=O)Nc1ccc(C(=O)NNC(=S)NC(=O)c2cccs2)cc1	-4	15	-10	0	-4	-3	nt
COc1ccccc1C1c2ccc3ccccc3c2Oc2ncn(CCN(C)C)c(=N)c21 (stereo not drawn)	1	-5	19	8	4	19*	1
CC(C)CNc1nnnc2c1sc1nc(N3CCOCC3)c3c(c12)CC(C)(C)SC3	-6	-1	21	0	-2	27*	12
O=c1c(C=NCCCn2ccnc2)c(-c2ccccc2)[nH]n1-c1nc2ccccc2s1	-20	4	4	14	-2	1	nt
CC(C)c1ccc(N(C(=O)c2cc3ccccc3oc2=O)C2C=CS(=O)(=O)C2)cc1 (stereo not drawn)	4	8	13	-1	8	17*	-5
N#Cc1ccc(Oc2cccc(C(=O)O)c2)cc1C#N	4	4	13	-10	1	-1	nt
C#CCOCCOCCOCCNc1nc(N2CCOCC2)nc(N2CCN(C(=O)[C@H]([C@@H](C)CC)n3cc(CCCN=C(N)N)nn3)CC2)n1	-3	1	3	-9	6	-4	nt
COc1cc(/C=C/C(=O)OCC(=O)N(C)Cc2ccccc2)cc(OC)c1OC	nt	1	5	4	0	26*	-5
Cc1cc2ccccc2n1CCNC(=O)COc1ccccc1	0	6	26	-4	-1	23*	9
